{"data": "Experimental data gathered from unrelated publications", "cell line": "SK-MEL-2", "observed": "cell growth or viability"}
{"Structure (SMILES)": "COc1ccc(-c2ccc(-c3ccc(C(=N)N)nc3)s2)cc1Cl", "technique": "SRB", "quantity": "GI50", "value": "2.15 µM"}
{"Structure (SMILES)": "O=C1NCCc2[nH]c(-c3ccncc3)cc21", "quantity": "IC50", "value": "> 10 µM"}
{"Structure (SMILES)": "COc1cccc(Oc2ccccc2NC(=O)CNC(=O)c2cccc3ccccc23)c1", "technique": "SRB", "time": "48 h", "quantity": "GI50", "value": "0.182 µM"}
{"Structure (SMILES)": "COc1ccc(-c2ccc(-c3ccc(C(=N)N)nc3)s2)cc1", "technique": "SRB", "quantity": "GI50", "value": "2.05 µM"}
{"Structure (SMILES)": "COc1ccc(C(=O)/C=C/c2ccc(Cl)c(Cl)c2)cc1S(N)(=O)=O", "technique": "SRB", "time": "48 h", "quantity": "GI50", "value": "5.6 µM"}
{"Structure (SMILES)": "O=C1NC(=NCc2cccs2)S/C1=C\\c1ccc2ncccc2c1", "quantity": "IC50", "value": "> 10 µM"}
{"Structure (SMILES)": "COc1ccc(C(=O)/C=C/c2ccccc2Br)cc1S(N)(=O)=O", "technique": "SRB", "time": "48 h", "quantity": "GI50", "value": "14.5 µM"}
{"Structure (SMILES)": "O=C(c1c(F)ccc(NS(=O)(=O)N2CC[C@@H](F)C2)c1F)c1c[nH]c2ncc(-c3cnc(C4CC4)nc3)cc12", "technique": "ATP luminescence", "time": "72 h", "quantity": "IC50", "value": "> 20 µM"}
